Most compounds without a hit are left out; they make up all but 2.1% or so of the library.
p-CIP stab down: compounds decreasing mouse p/CIP protein stability. Q05BA5. decrease of EGFP signal, % at 10 µM. 290,000 tested, 0.01% active. AID 1984. F442A p/CIP-EGFP cells, EGFP fluorescence, 16 h;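 active means EGFP signal decrease of at least 30% at 10 µM or well 3 SD below plate mean, unless failing retest; inactive means the rest, including hits failing retest or dose response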
Runt-CBFb FRET: Runt domain-CBFb interaction inhibition; inhibition, % at 20 µM; AID 1496; Cerulean-Runt/Venus-CBFb FRET ratio 530/480, 1 h; 220,000 tested, 0.46% active;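 active means inhibition over about 50% at 20 µM in the single-dose screen, limit read from the data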;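 further: 0% = DMSO wells and 100% = excess unlabeled CBFb competitor control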
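Doses: 20 µM compound in 1% DMSO | Material: Cerulean-labeled Runt domain protein | Amount: Each fluorescent fusion protein 100 nM | Schedule: Two 1 h room-temperature incubations shielded from light | Measured by: FRET fluorescence | Evaluation: Loss of energy transfer signal | Controls: Unlabeled CBFb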
Hck Nef HTS: inhibitors of human Hck kinase activated by Nef | P08631 | 220,000 tested, 0.68% active | Recombinant Hck-YEEI plus Nef, Z-Lyte FRET kinase assay | inhibition, % at 20 µM;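 active means Hck-Nef kinase inhibition above about 50%, limit read from the data; inactive means inhibition below that limit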;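 further: 0% = DMSO with Hck plus Nef and 100% = Hck alone without Nef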
RanGTP-Imp inh: disruptors of Ran-importin-beta complex formation – biochemical, FRET, CFP-Ran, YFP-importin-beta, homogeneous, primary screen; inhibition, % (no concentration beside the values); cell-free CFP-Ran/YFP-importin-beta FRET ratio; 300,000 tested, 1.1% active;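 active means more than half of the replicate wells show a fall in the fluorescence ratio signal beyond about 16%, limit read from the data, passing the limit was not always enough; inconclusive means exactly half of the replicate wells pass the set limit; inactive means fewer than half of replicates pass the limit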;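 further: 0% = DMSO wells and 100% = Ran loaded with GDP instead of GTP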
DSG3 Ab inh: inhibitors of pemphigus antibody binding to human desmoglein-3. 310,000 tested, 0.48% active. P32926. binding (percent of control), % at 10 µM. DSG3-coupled beads, scFv-anti-DSG3-GFP binding, flow cytometry; stronger effect = lower value;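 active means binding more than 3 SD below its plate's average and above zero; inconclusive means below that plate limit but binding exactly zero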;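 further: hits lower antibody fragment binding to DSG3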
Runt-SMMHC FRET: inhibitors of human RUNX1 Runt domain binding to CBFb-SMMHC. inhibition, % at 20 µM. 220,000 tested, 0.74% active. AID 1434. Q01196+Q13951. Cerulean-Runt/Venus-CBFb-SMMHC FRET ratio 530/480, 1 h;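 active means mean inhibition across duplicate retests at 20 µM reaching about 50%, limit read from the data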;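 further: 0% = DMSO wells and 100% = wells with excess untagged CBFb-SMMHC; inhibitors lower the FRET ratio by blocking Runt binding to CBFb-SMMHC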
Runt-CBFb TRFRET: disrupts human RUNX1 Runt domain binding to CBFb; shares compounds with Runt-CBFb FRET; 480 tested, 20% active; inhibition, % at 20 µM; AID 1502; TR-FRET RUNX1 Runt domain-CBFb binding; in the data active means inhibition above about 40%
Active calls of the source: *; ? = inconclusive; / = not tested or not shown.

SMILES	p-CIP stab down	Runt-CBFb FRET	Hck Nef HTS	RanGTP-Imp inh	DSG3 Ab inh	Runt-SMMHC FRET	Runt-CBFb TRFRET
Cc1cccc(NC(=S)NC2CC3C=CC2C3)c1 (configuration not stated)	-6	-1	21	1	119	1	/
Cc1nc2ccccn2c1-c1ccnc(=S)[nH]1	4	60*	-45	1	105	40	20
COc1ccc(C(=O)NCC(=O)N2CCN(C(=O)c3ccco3)CC2)cc1[N+](=O)[O-]	/	/	/	/	127	/	/
CN1CCc2ccc(NC(=O)c3ccc(C(F)(F)F)cc3)cc2C1	10	/	/	3	96	/	/
CCC(C)CNC(=O)c1cccc(OC2CCN(CC(C)(C)C)CC2)c1 (configuration not stated)	/	/	/	13	140	/	/
COCCNC(=O)c1c(N)n(-c2cccc(C)c2)c2nc3ccccc3nc12	9	60*	60*	97*	104	79*	25
NS(=O)(=O)c1ccc(NC(=S)N2CCN(c3cccc(Cl)c3)CC2)cc1	-1	52*	1	-1	98	36	58*
N#Cc1c2c(c(Nc3ccc(F)cc3)n3c1nc1ccccc13)CCCC2	/	/	/	/	185	/	/
O=C(Oc1cc2oc(=O)c3c(c2cc1Cl)CCCC3)c1cccs1	1	76*	78*	/	95	133*	26
Cc1cccc(-n2c(O)c(/C=N/NC(=O)c3ccccc3Cl)c3ccccc3c2=O)n1	-3	-25	3	2	129	64	/
CC(=NCc1ccco1)c1c(C)[nH]n(-c2nc3ccccc3s2)c1=O	-2	-2	10	?	106	-1	/
O=C(C1CCC(=O)N(C2CCCC2)C1)N1CCC(Oc2ccccc2Cl)CC1 (configuration not stated)	-18	/	/	2	105	/	/
O=C(CSc1nc2ccccc2s1)Nc1cc(C(=O)O)cc(C(=O)O)c1	6	55*	49	-1	106	52	33
Cc1[nH]c2ccccc2c1N=Nc1ccccc1C(=O)O	-4	52*	-2	5	109	-20	17
NC(=O)N/N=C/c1coc2ccc3ccccc3c2c1=O	-4	3	32	-6	106	-4	/
FC(F)Oc1ccc(-c2csc(NNC3=NCCCCC3)n2)cc1	-15	55*	2	0	96	28	6
Cc1cc(N2CCOCC2)c2c(N)c(C)cc(C)c2n1	-28	62*	2	/	88	41	-3
CCOc1ccccc1NC(=O)C(OC(=O)c1cc(C)oc1C)c1ccccc1 (configuration not stated)	-2	54*	7	-5	115	3	-13
Fc1cccc(C[n+]2csc3ccccc32)c1	-15	56*	-2	5	104	70	-10
COc1ccc(C2CC(=O)N3CN(c4ccc(C)c(Cl)c4)CSC3=C2C#N)cc1 (configuration not stated)	-4	88*	1	?	101	38	8
O=C1CCCC2=C1C(c1ccc(O)c(O)c1)c1c(ccc3ncccc13)N2 (configuration not stated)	4	51*	22	5	100	41	44*
CCCC(C)c1nnc(NC(=O)c2cc(C(=O)OC)cc([N+](=O)[O-])c2)s1 (configuration not stated)	-14	53*	-1	1	94	45	9
O=C(Nc1ccc(S(=O)(=O)Nc2nccs2)cc1)c1cccc(N2C(=O)c3ccccc3C2=O)c1	-7	-1	27	1	106	-19	/
CC(C)Oc1ccc(CNS(=O)(=O)c2csc(C(N)=O)c2)cc1	-9	/	/	3	99	/	/

Assay outcomes (PubChem)
